In ChEMBL document CHEMBL1250508, “Synthesis and cytotoxic potency of novel tris(1-alkylindol-3-yl)methylium salts: role of N-alkyl substituents” (Bioorg Med Chem, 2010):
Activity calls are given as the source filed them. The rule behind the calls is not given here.

Assays:
[1] = system: HCT-116; experiment: Cytotoxicity against human HCT116 cells after 72 hrs by MTT assay; assay type: functional, cell-based; settings: HCT-116, 72 h
Method in brief: (§1)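 Tumour lines were grown in DMEM with 5% fetal calf serum, 2 mM L-glutamine, penicillin and streptomycin at 37 °C, 5% CO2, and used in log phase. 5×10^3 cells per well were exposed to serial concentrations (each in triplicate; 10 mM DMSO stocks diluted in water) or 0.1% DMSO for 72 h. MTT was added for 2 h, formazan dissolved in DMSO, and A540 read. IC50 was taken at 50% viability versus vehicle.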

[2] = system: K562; experiment: Cytotoxicity against human K562 cells after 72 hrs by MTT assay; assay type: functional, cell-based; settings: K562, 72 h; method in brief: as §1
[3] = system: Mel-Kor; experiment: Cytotoxicity against human Mel-Kor cells after 72 hrs by MTT assay; assay type: functional, cell-based; method in brief: as §1
[4] = system: SK-OV-3; experiment: Cytotoxicity against human SKOV3 cells after 72 hrs by MTT assay; assay type: functional, cell-based; method in brief: as §1
[5] = system: HCT-116; experiment: Induction of apoptosis in p53 deficient human HCT116 cells at 1 uM after 24 to 48 hrs using Annexin V-FITC staining by flow cytometry; assay type: functional, cell-based
[6] = system: Fem-X; experiment: Cytotoxicity against human Fem-X cells after 72 hrs by MTT assay; assay type: functional, cell-based; method in brief: as §1
[7] = system: Jurkat; experiment: Cytotoxicity against human Jurkat cells after 72 hrs by MTT assay; assay type: functional, cell-based; method in brief: as §1
[8] = system: HCT-116; experiment: Induction of apoptosis in human HCT116 cells assessed as programmed cell death at 1 uM after 24 to 48 hrs using Annexin V-FITC staining by flow cytometry; assay type: functional, cell-based
Method in brief: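 HCT116 cells were plated at 5×10^4 per well overnight, given 1 µM for 24–48 h at 37 °C, 5% CO2 (controls without drug), washed with cold saline and harvested. One aliquot was stained with Annexin V-FITC per the manufacturer and analysed by flow cytometry.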

[9] = system: HCT-116; experiment: Induction of apoptosis in human HCT116 cells assessed as internucleosomal DNA fragmentation at 1 uM after 24 to 48 hrs by agarose gel by electrophoresis; assay type: functional, cell-based
Method in brief: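 HCT116 cells were seeded at 5×10^4 per well overnight and treated with 1 µM for 24–48 h, with drug-free controls. Cells were lysed for 30 min on ice in 350 mM NaCl, 20 mM Tris-HCl pH 7.4, 2 mM MgCl2, 1 mM DTT and 0.5% NP-40. DNA was phenol-chloroform extracted, ethanol/sodium acetate precipitated, and run on a 1% agarose gel.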

[10] = system: MCF7; experiment: Cytotoxicity against human MCF7 cells after 72 hrs by MTT assay; assay type: functional, cell-based; method in brief: as §1
[11] = system: SK-BR-3; experiment: Cytotoxicity against human SK-BR-3 cells after 72 hrs by MTT assay; assay type: functional, cell-based; method in brief: as §1
[12] = system: HCT-116; experiment: Induction of apoptosis in human HCT116 cells assessed as increase of hypodiploid nuclei at sub-G1 phase at 1 uM after 24 to 48 hrs […] by flow cytometry; assay type: functional, cell-based
Method in brief: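 HCT116 cells were seeded at 5×10^4 per well overnight, then exposed to 1 µM for 24–48 h at 37 °C with drug-free controls. Cells were washed in cold saline and lysed in 0.1% sodium citrate, 0.3% NP-40, 50 µg/ml RNase A and 10 µg/ml propidium iodide. Flow cytometry on FL2 gave the percentage of hypodiploid (sub-G1) nuclei.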

[13] = system: PBL; experiment: Cytotoxicity against human PBL cells after 72 hrs by MTT assay; assay type: cell-based
Method in brief: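 Lymphocytes were freshly isolated from peripheral blood of four healthy donors and pooled. 5×10^3 cells per well were treated with increasing concentrations in triplicate (DMSO stocks diluted in water) or 0.1% DMSO vehicle for 72 h. MTT was added for 2 h, then formazan dissolved in DMSO and read at 540 nm. IC50 was the concentration giving 50% viability relative to vehicle.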

[14] = system: HCT-116; experiment: Induction of apoptosis in human HCT116 cells assessed as loss of DNA integrity at 1 uM after 24 to 48 hrs using Annexin V-FITC staining by flow cytometry; assay type: functional, cell-based

SMILES | IC50 [1] | IC50 [2] | further results
Cn1cc([C+](c2cn(C)c3ccccc23)c2cn(C)c3ccccc23)c2ccccc21 | 3200 nM | 3200 nM | –
CCCCn1cc([C+](c2cn(CCCC)c3ccccc23)c2cn(CCCC)c3ccccc23)c2ccccc21 | 300 nM | 90 nM | –
CCn1cc([C+](c2cn(CC)c3ccccc23)c2cn(CC)c3ccccc23)c2ccccc21 | 1300 nM | 200 nM | –
CCCCCn1cc([C+](c2cn(CCCCC)c3ccccc23)c2cn(CCCCC)c3ccccc23)c2ccccc21 | 150 nM | 50 nM | Activity [3]: Active; Activity [4]: Active; Activity [5]: Active; Activity [6]: Active; Activity [7]: Active; Activity [8]: Active; Activity [9]: Active; Activity [10]: Active; Activity [11]: Active; Activity [12]: Active; Activity [13]: Non-toxic; Activity [14]: Active
c1ccc2c([C+](c3c[nH]c4ccccc34)c3c[nH]c4ccccc34)c[nH]c2c1 | 2300 nM | 1600 nM | –
CCCCCCCCCCn1cc([C+](c2cn(CCCCCCCCCC)c3ccccc23)c2cn(CCCCCCCCCC)c3ccccc23)c2ccccc21 | 16400 nM | 12400 nM | –
CCCn1cc([C+](c2cn(CCC)c3ccccc23)c2cn(CCC)c3ccccc23)c2ccccc21 | 1000 nM | 200 nM | –
c1ccc(Cn2cc([C+](c3cn(Cc4ccccc4)c4ccccc34)c3cn(Cc4ccccc4)c4ccccc34)c3ccccc32)cc1 | 15000 nM | 9300 nM | –
CCCCCCn1cc([C+](c2cn(CCCCCC)c3ccccc23)c2cn(CCCCCC)c3ccccc23)c2ccccc21 | 300 nM | 74 nM | –
